High-throughput results: PubChem, The Scripps Research Institute Molecular Screening Center
CHO parental Ca: counter-screen: ATP calcium response change in parental CHO cells; parental CHO-K1, ATP-induced calcium, Fluo-8 fluorescence; inhibition, % at 5.6 µM; hit rate 0.63% among 330,000; AID 463079;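 active = inhibition above that plate's mean sample inhibition plus 3 SD, cut at about 26% in these data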
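Material: Parental CHO cells | Reagent: ATP | Compound dosing: Single nominal dose of 5.6 µM per compound | Detection: Intracellular calcium via Fluo-8 no-wash fluorescent dye | Read-out: % inhibition of ATP-induced calcium mobilization | Benchmarks: Low control ATP plus DMSO, high control DMSO only | Replicates: Singlicate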
OX1R antag-1: OX1R (human) antagonism. O43613. OX1R-expressing cells, FRET antagonist read-out. inhibition, % at 6.6 µM. hit rate 1.8% among 330,000. AID 485270; in the data active = inhibition mostly above about 38%, no sharp cut-off; inactive = mostly below about 40%
Target sequence (O43613 whole entry, looked up): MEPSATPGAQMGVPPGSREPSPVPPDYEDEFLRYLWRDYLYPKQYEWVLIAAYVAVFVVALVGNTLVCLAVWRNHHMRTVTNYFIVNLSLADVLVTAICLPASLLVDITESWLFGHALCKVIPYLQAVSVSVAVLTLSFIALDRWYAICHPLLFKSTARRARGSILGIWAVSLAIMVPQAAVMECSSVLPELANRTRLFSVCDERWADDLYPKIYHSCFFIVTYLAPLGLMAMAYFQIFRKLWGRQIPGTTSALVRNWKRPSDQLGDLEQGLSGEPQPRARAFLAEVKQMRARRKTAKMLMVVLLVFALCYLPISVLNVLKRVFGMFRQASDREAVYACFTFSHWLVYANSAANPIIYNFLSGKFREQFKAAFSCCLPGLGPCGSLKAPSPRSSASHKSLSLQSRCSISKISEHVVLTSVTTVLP
CHO-K1 Ca antag: M1 antagonist counterscreen hit in parental CHO-K1 cells | hit rate 0.6% among 360,000 | AID 602250 | inhibition, % at 3 µM | ATP-induced calcium, Fluo-8 fluorescence;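 active = inhibition above a per-plate cutoff, the plate's mean sample inhibition plus 3 SD, cut at about 24% in these data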
OX1R antag-2: antagonists of human orexin 1 receptor | inhibition, % at 5 µM | O43613 | hit rate 0.43% among 330,000 | CHO/OX1R cells, Fluo-8 calcium fluorescence, orexin A;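 active = inhibition above its plate's threshold, mean inhibition of all tested compounds on the plate plus 3 SD, cut at about 37% in these data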
CHO-K1 Ca PAM: M1 PAM counterscreen hit in parental CHO-K1 cells | ATP EC20, Fluo-8 calcium fluorescence; 0% at ATP EC20, 100% at ATP max | activation, % at 3 µM | hit rate 0.02% among 360,000 | AID 602247;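 active = activation above the run cutoff, the mean activation of all test compounds plus 3 SD, cut at about 40% in these data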;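 also: peak over basal fluorescence ratio in a 140 s read after ATP addition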
M1 ag parental: nonselective activator or artifact in parental CHO-K1 cells | Fluo-8 calcium fluorescence; scaled to maximal ATP response, vehicle zero | activation, % at 3 µM | hit rate 0.48% among 360,000 | AID 602248; in the data active = activation above about 15%;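 also: untransfected CHO-K1 host cells lacking M1 receptor as counterscreen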
OX1R Ca confirm: confirmation of human orexin 1 receptor antagonists; CHO/OX1R cells, orexin A calcium Fluo-8 fluorescence; inhibition, % at 5 µM; AID 492963; hit rate 38% among 1,100; shares compounds with OX1R antag-2; in the data active = inhibition above about 29%
CHO Ca counter: counter-screen for OX1R antagonists: effect in parental CHO cells. parental CHO-K1, ATP-induced calcium, Fluo-8 fluorescence. inhibition, % at 5.6 µM. shares compounds with OX1R antag-2. hit rate 9.3% among 1,100;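 active = inhibition above a per-plate limit, the mean inhibition of that plate's test compounds plus 3 SD, cut at about 25% in these data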
Large screens that a line does not name were inactive (follow-up assays come after a bar, where shown). This is a sample that favours compounds with a hit; in the whole collection about 2.9% have one here.

Cc1cccc(C)c1NC(=O)c1nc(S(=O)(=O)Cc2ccccc2)ncc1Cl	none
COc1cccc(CNC(=O)c2cccc(S(=O)(=O)N3CCN(c4ccc(F)cc4)CC3)c2)c1	none | OX1R Ca confirm inactive | CHO Ca counter inactive
Fc1cccc2sc(Nc3nc4ccccc4s3)nc12	OX1R antag-2 36 | OX1R Ca confirm 51 | CHO Ca counter inactive
Cc1oc(-c2cccc3ccccc23)nc1CN1CCN(c2ncnc3ccccc23)CC1	M1 ag parental 23 | OX1R Ca confirm inactive | CHO Ca counter inactive
CN(C)Cc1csc(Nc2ccc(C(F)(F)F)cn2)n1	none (no result: CHO parental Ca, OX1R antag-1, OX1R antag-2)
N=c1oc2cc(O)ccc2cc1C(=O)Nc1nc2ccccc2s1	none
COc1ccccc1C(=O)COC(=O)c1ccc(N(C)C)cc1	none | OX1R Ca confirm inactive | CHO Ca counter inactive
CSc1cc(C)c(OCC(=O)Nc2ccc(NC(C)=O)cc2)c(C)c1	none | OX1R Ca confirm inactive | CHO Ca counter inactive
CCCCn1c(N)c(N(CCOC)C(=O)CC(NC(=O)c2ccccc2Cl)c2ccccc2)c(=O)[nH]c1=O (stereo not drawn)	none (no result: CHO parental Ca, OX1R antag-1, OX1R antag-2)
CC(C)NC(=O)C1CCN(C2CCN(CC3CC=CCC3)CC2)CC1 (stereo not drawn)	OX1R antag-2 76 | OX1R Ca confirm inactive | CHO Ca counter inactive
CC(C)=NOc1nc(N(C)C)nc(N2CCOCC2)n1	none
Cc1ccc(Nc2[nH]c(=O)c3ccccc3c2C(=O)c2ccccc2)cc1	none (no result: CHO-K1 Ca antag, CHO-K1 Ca PAM, M1 ag parental)
COc1ccc2oc(C(=O)OCC(=O)N(C)Cc3ccccc3)c(C)c2c1	none
COc1ccc(NC(=O)CSc2ccc3nnc(CCNC(=O)c4ccccc4)n3n2)cc1OC	none
C/C(=N/NC(=O)c1ccncc1)c1cc2ccc(O)cc2oc1=O	none | OX1R Ca confirm 66 | CHO Ca counter 54
CCOC(=O)c1cc(-c2ccc(F)cc2)n(CC(=O)NCc2cccnc2)c1C	none
COc1cccc(OC)c1C(=O)Nn1c(C2CCC2)nc2ccccc2c1=O	none
Cn1c(CSc2ncccn2)nnc1SCC(=O)N1CCCc2ccccc21	none | OX1R Ca confirm inactive | CHO Ca counter inactive
O=CNc1ccc2c(c1)Cc1cccc(NC=O)c1-2	none (no result: CHO parental Ca, OX1R antag-1, OX1R antag-2)
COc1ccc(C2=NCC(CSc3nnc(-c4ccc5c(c4)OCO5)o3)S2)cc1 (stereo not drawn)	OX1R antag-2 47 | OX1R Ca confirm inactive | CHO Ca counter inactive
COc1ccc(COC(=O)c2cccc(S(=O)(=O)N3CCN(C(C)=O)CC3)c2)cc1	none | OX1R Ca confirm inactive | CHO Ca counter inactive
Cc1c(C(=O)NCc2ccc([N+](=O)[O-])cc2)sc(=O)n1Cc1ccc(-c2ccccc2)cc1	none (no result: CHO parental Ca, OX1R antag-1, OX1R antag-2)
O=C(Nc1cccc([N+](=O)[O-])c1)c1cnccn1	none
CCC(=O)Nc1cccc(-c2cn3ccccc3n2)c1	none
c1ccc(Nc2nc(NCc3ccco3)c3ccccc3n2)cc1	none | OX1R Ca confirm inactive | CHO Ca counter inactive
O=C(CSc1ncc(-c2ccc(F)cc2)n1Cc1ccco1)Nc1nccs1	none | OX1R Ca confirm inactive | CHO Ca counter inactive
CC1(c2ccc([N+](=O)[O-])cc2)NC(=O)N(CC(=O)Nc2ccc(N3CCCCC3)cc2)C1=O (stereo not drawn)	none | OX1R Ca confirm 48 | CHO Ca counter inactive
CCOC(=O)c1c(-c2ccc(-c3ccccc3)cc2)csc1NC(=O)CNCCN(C)C	none | OX1R Ca confirm 36 | CHO Ca counter inactive
CCS(=O)c1ccccc1C(=O)OC(C)C(=O)Nc1ccc(S(=O)(=O)N2CCCC2)cc1 (stereo not drawn)	none
O=[N+]([O-])c1ccc(N/N=C/c2ccccc2O)cc1	none | OX1R Ca confirm inactive | CHO Ca counter inactive
C/C(=N\Nc1ccc(C(F)(F)F)cn1)c1ccc(S(=O)(=O)NCc2ccco2)cc1	none | OX1R Ca confirm inactive | CHO Ca counter inactive
